Active and inactive are the calls of the source. No cut-off for these calls is given here.
Legend:
[1] = tested on: Staphylococcus aureus; assay: Antibacterial activity against Staphylococcus aureus ATCC 29213 after 16 to 20 hrs by broth microdilution method; assay type: functional
Summary of the method: (§1)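 CLSI broth microdilution in cation-adjusted Mueller-Hinton broth. A 4-6 h culture was diluted to about 10⁶ CFU/mL and mixed 1:1 with twofold compound dilutions (256–0.5 µg/mL before mixing) prepared from aqueous stocks. Plates were incubated at 37 °C for 16-20 h. Each concentration was tested in duplicate, and the experiment was repeated at least twice.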

[2] = tested on: Enterococcus faecalis; assay: Antibacterial activity against Enterococcus faecalis after 16 to 20 hrs by broth microdilution method; assay type: functional
Summary of the method: (§2)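 Broth microdilution per CLSI in cation-adjusted Mueller-Hinton broth; 4-6 h cultures (~10⁸ CFU/mL) diluted to ~10⁶ CFU/mL and mixed 1:1 with twofold dilutions of water-dissolved compound (256 to 0.5 µg/mL). Incubated 16-20 h at 37 °C; MIC read visually. Each concentration run in duplicate, whole experiment repeated at least twice. MRSA, KPC and NDM-1 strains were clinical isolates.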

[3] = tested on: Escherichia coli; assay: Antibacterial activity against Escherichia coli ATCC 25922 after 16 to 20 hrs by broth microdilution method; assay type: functional; summary of the method: as §2
[4] = tested on: Salmonella enterica; assay: Antibacterial activity against Salmonella enterica after 16 to 20 hrs by broth microdilution method; assay type: functional; summary of the method: as §2
[5] = tested on: Staphylococcus aureus; assay: Antibacterial activity against methicillin-resistant Staphylococcus aureus after 16 to 20 hrs by broth microdilution method; assay type: functional; summary of the method: as §1
[6] = tested on: Klebsiella pneumoniae; assay: Antibacterial activity against carbapenemase-producing Klebsiella pneumoniae after 16 to 20 hrs by broth microdilution method; assay type: functional; summary of the method: as §2
[7] = tested on: Enterobacteriaceae; assay: Antibacterial activity against NDM-1-producing Enterobacteriaceae after 16 to 20 hrs by broth microdilution method; assay type: functional; summary of the method: as §2
[8] = Hemolytic activity in sheep RBC after 1 hr; assay type: ADME, cell-based, Ovis aries, Erythrocyte; conditions: sheep red blood cells (erythrocytes)
Summary of the method: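 Sheep RBCs suspended at 5% in PBS; 150 µL added to 50 µL compound dilutions (5120 to 10 µg/mL series). Incubated 1 h at 37 °C, then centrifuged; supernatant absorbance read at 540 nm. Lysis (%) = (A−A0)/(Atotal−A0)×100, with untreated 5% RBC as A0 and 0.1% Triton X-100 as total.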

[9] = tested on: Staphylococcus aureus; assay: Antibacterial activity against methicillin-resistant Staphylococcus aureus isolate M1 after 16 to 20 hrs by broth microdilution method; assay type: functional; summary of the method: as §1
[10] = tested on: Staphylococcus aureus; assay: Antibacterial activity against methicillin-resistant Staphylococcus aureus isolate M2 after 16 to 20 hrs by broth microdilution method; assay type: functional; summary of the method: as §1
[11] = tested on: Staphylococcus aureus; assay: Antibacterial activity against methicillin-resistant Staphylococcus aureus isolate M3 after 16 to 20 hrs by broth microdilution method; assay type: functional; summary of the method: as §1
[12] = tested on: Staphylococcus aureus; assay: Antibacterial activity against methicillin-resistant Staphylococcus aureus isolate M4 after 16 to 20 hrs by broth microdilution method; assay type: functional; summary of the method: as §1
[13] = tested on: Staphylococcus aureus; assay: Antibacterial activity against methicillin-resistant Staphylococcus aureus isolate M5 after 16 to 20 hrs by broth microdilution method; assay type: functional; summary of the method: as §1
[14] = tested on: Staphylococcus aureus; assay: Antibacterial activity against methicillin-resistant Staphylococcus aureus isolate M6 after 16 to 20 hrs by broth microdilution method; assay type: functional; summary of the method: as §1
[15] = tested on: Staphylococcus aureus; assay: Antibacterial activity against methicillin-resistant Staphylococcus aureus isolate M7 after 16 to 20 hrs by broth microdilution method; assay type: functional; summary of the method: as §1
[16] = tested on: Staphylococcus aureus; assay: Antibacterial activity against methicillin-resistant Staphylococcus aureus isolate M8 after 16 to 20 hrs by broth microdilution method; assay type: functional; summary of the method: as §1
[17] = tested on: Staphylococcus aureus; assay: Antibacterial activity against methicillin-resistant Staphylococcus aureus isolate M9 after 16 to 20 hrs by broth microdilution method; assay type: functional; summary of the method: as §1
[18] = tested on: Staphylococcus aureus; assay: Antibacterial activity against methicillin-resistant Staphylococcus aureus isolate M10 after 16 to 20 hrs by broth microdilution method; assay type: functional; summary of the method: as §1
[19] = tested on: Klebsiella pneumoniae; assay: Antibacterial activity against carbapenemase-producing Klebsiella pneumoniae isolate K1 after 16 to 20 hrs by broth microdilution method; assay type: functional; summary of the method: as §2
[20] = tested on: Klebsiella pneumoniae; assay: Antibacterial activity against carbapenemase-producing Klebsiella pneumoniae isolate K2 after 16 to 20 hrs by broth microdilution method; assay type: functional; summary of the method: as §2
[21] = tested on: Klebsiella pneumoniae; assay: Antibacterial activity against carbapenemase-producing Klebsiella pneumoniae isolate K3 after 16 to 20 hrs by broth microdilution method; assay type: functional; summary of the method: as §2
[22] = tested on: Klebsiella pneumoniae; assay: Antibacterial activity against carbapenemase-producing Klebsiella pneumoniae isolate K4 after 16 to 20 hrs by broth microdilution method; assay type: functional; summary of the method: as §2
[23] = tested on: Klebsiella pneumoniae; assay: Antibacterial activity against carbapenemase-producing Klebsiella pneumoniae isolate K5 after 16 to 20 hrs by broth microdilution method; assay type: functional; summary of the method: as §2
[24] = tested on: Klebsiella pneumoniae; assay: Antibacterial activity against carbapenemase-producing Klebsiella pneumoniae isolate K6 after 16 to 20 hrs by broth microdilution method; assay type: functional; summary of the method: as §2
[25] = tested on: Klebsiella pneumoniae; assay: Antibacterial activity against carbapenemase-producing Klebsiella pneumoniae isolate K7 after 16 to 20 hrs by broth microdilution method; assay type: functional; summary of the method: as §2
[26] = tested on: Klebsiella pneumoniae; assay: Antibacterial activity against carbapenemase-producing Klebsiella pneumoniae isolate K8 after 16 to 20 hrs by broth microdilution method; assay type: functional; summary of the method: as §2
[27] = tested on: Klebsiella pneumoniae; assay: Antibacterial activity against carbapenemase-producing Klebsiella pneumoniae isolate K9 after 16 to 20 hrs by broth microdilution method; assay type: functional; summary of the method: as §2
[28] = tested on: Klebsiella pneumoniae; assay: Antibacterial activity against carbapenemase-producing Klebsiella pneumoniae isolate K10 after 16 to 20 hrs by broth microdilution method; assay type: functional; summary of the method: as §2
[29] = tested on: Enterobacteriaceae; assay: Antibacterial activity against NDM-1-producing Enterobacteriaceae isolate N1 after 16 to 20 hrs by broth microdilution method; assay type: functional; summary of the method: as §2
[30] = tested on: Enterobacteriaceae; assay: Antibacterial activity against NDM-1-producing Enterobacteriaceae isolate N2 after 16 to 20 hrs by broth microdilution method; assay type: functional; summary of the method: as §2
[31] = tested on: Enterobacteriaceae; assay: Antibacterial activity against NDM-1-producing Enterobacteriaceae isolate N3 after 16 to 20 hrs by broth microdilution method; assay type: functional; summary of the method: as §2
[32] = tested on: Enterobacteriaceae; assay: Antibacterial activity against NDM-1-producing Enterobacteriaceae isolate N4 after 16 to 20 hrs by broth microdilution method; assay type: functional; summary of the method: as §2
[33] = tested on: Enterobacteriaceae; assay: Antibacterial activity against NDM-1-producing Enterobacteriaceae isolate N5 after 16 to 20 hrs by broth microdilution method; assay type: functional; summary of the method: as §2
[34] = tested on: Enterobacteriaceae; assay: Antibacterial activity against NDM-1-producing Enterobacteriaceae isolate N6 after 16 to 20 hrs by broth microdilution method; assay type: functional; summary of the method: as §2
[35] = tested on: Enterobacteriaceae; assay: Antibacterial activity against NDM-1-producing Enterobacteriaceae isolate N7 after 16 to 20 hrs by broth microdilution method; assay type: functional; summary of the method: as §2
[36] = tested on: Enterobacteriaceae; assay: Antibacterial activity against NDM-1-producing Enterobacteriaceae isolate N8 after 16 to 20 hrs by broth microdilution method; assay type: functional; summary of the method: as §2
[37] = tested on: Enterobacteriaceae; assay: Antibacterial activity against NDM-1-producing Enterobacteriaceae isolate N9 after 16 to 20 hrs by broth microdilution method; assay type: functional; summary of the method: as §2
[38] = tested on: Enterobacteriaceae; assay: Antibacterial activity against NDM-1-producing Enterobacteriaceae isolate N10 after 16 to 20 hrs by broth microdilution method; assay type: functional; summary of the method: as §2
[39] = tested on: Staphylococcus aureus; assay: Induction of cytoplasmic membrane depolarization in Staphylococcus aureus ATCC 29213 at 20 ug/ml measured every 2 mins for 12 mins by diSC35 staining based fluorescence assay; assay type: functional, organism-based
Summary of the method: (§3)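 Mid-log cells (4–6 h) pelleted, washed and resuspended (~10^8 CFU/mL) in PBS for S. aureus, or in 5 mM HEPES, 5 mM glucose and 100 mM KCl (1:1:1) for E. coli. Preloaded with diSC35 (10 µM, 50 µL), 30 min for S. aureus and 40 min plus EDTA (200 µM, 50 µL) for E. coli. Baseline read 8 min (ex 622/em 670 nm), then compound added to 20 µg/mL final and read every 2 min for 12 min. Water control.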

[40] = tested on: Escherichia coli; assay: Induction of cytoplasmic membrane depolarization in Escherichia coli ATCC 25922 at 20 ug/ml measured every 2 mins for 12 mins by diSC35 staining based fluorescence assay; assay type: functional, organism-based; summary of the method: as §3
[41] = tested on: Staphylococcus aureus; assay: Induction of inner membrane permeabilization in Staphylococcus aureus ATCC 29213 at 20 ug/ml measured every 2 mins for 12 mins by propidium iodide staining based fluorescence assay; assay type: functional, organism-based
Summary of the method: (§4)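 Mid-log cells (~10^8 CFU/mL) pre-incubated with propidium iodide (10 µM, 50 µL), 30 min for S. aureus and 40 min for E. coli. Fluorescence (ex 535/em 617 nm) read for 8 min, then compound added to 20 µg/mL final and monitored every 2 min for 12 min. Water-treated control.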

[42] = tested on: Escherichia coli; assay: Induction of inner membrane permeabilization in Escherichia coli ATCC 25922 at 20 ug/ml measured every 2 mins for 12 mins by propidium iodide staining based fluorescence assay; assay type: functional, organism-based; summary of the method: as §4
[43] = tested on: Escherichia coli; assay: Induction of outer membrane permeabilization in Escherichia coli ATCC 25922 at 20 ug/ml measured every 2 mins for 12 mins by NPN staining based fluorescence assay; assay type: functional, organism-based
Summary of the method: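 Mid-log E. coli (~10^8 CFU/mL) in black plates pre-incubated about 40 min with NPN (10 µM, 50 µL). Baseline read 8 min (ex 350/em 420 nm), then compound added to 20 µg/mL final and fluorescence followed every 2 min for 12 min. Water-treated control.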

Compound: CCCCCCCCN(CCCCCCCC)C(=O)[C@H](N)CO.Cl
- MIC [1]: 4 mg/L
- MIC [2]: 4 mg/L
- MIC [3]: 8 mg/L
- MIC [4]: 8 mg/L
- MIC [5]: 4 mg/L
- MIC [6]: 32 mg/L
- MIC [7]: 16 mg/L
- HC50 at 1 h [8]: 367 µg/mL
- MIC [9]: 4 mg/L
- MIC [10]: 4 mg/L
- MIC [11]: 4 mg/L
- MIC [12]: 4 mg/L
- MIC [13]: 4 mg/L
- MIC [14]: 4 mg/L
- MIC [15]: 4 mg/L
- MIC [16]: 4 mg/L
- MIC [17]: 4 mg/L
- MIC [18]: 4 mg/L
- MIC [19]: 32 mg/L
- MIC [20]: 32 mg/L
- MIC [21]: 32 mg/L
- MIC [22]: 32 mg/L
- MIC [23]: 32 mg/L
- MIC [24]: 32 mg/L
- MIC [25]: 32 mg/L
- MIC [26]: 32 mg/L
- MIC [27]: 32 mg/L
- MIC [28]: 32 mg/L
- MIC [29]: 32 mg/L
- MIC [30]: 16 mg/L
- MIC [31]: 16 mg/L
- MIC [32]: 16 mg/L
- MIC [33]: 16 mg/L
- MIC [34]: 16 mg/L
- MIC [35]: 32 mg/L
- MIC [36]: 32 mg/L
- MIC [37]: 16 mg/L
- MIC [38]: 16 mg/L
- Activity [39]: Active
- Activity [40]: Active
- Activity [41]: Active
- Activity [42]: Active
- Activity [43]: Active

Compound: CCCCCCCCCCCN(CCCCCCCCCCC)C(=O)[C@@H](N)CCCCN.Cl.Cl
- MIC [1]: 4 mg/L
- MIC [2]: 2 mg/L
- MIC [3]: 16 mg/L
- MIC [4]: 8 mg/L
- MIC [5]: 4 mg/L
- MIC [6]: 8 mg/L
- MIC [7]: 32 mg/L
- HC50 at 1 h [8]: 89 µg/mL
- MIC [9]: 2 mg/L
- MIC [10]: 1 mg/L
- MIC [11]: 2 mg/L
- MIC [12]: 2 mg/L
- MIC [13]: 4 mg/L
- MIC [14]: 4 mg/L
- MIC [15]: 4 mg/L
- MIC [16]: 4 mg/L
- MIC [17]: 4 mg/L
- MIC [18]: 4 mg/L
- MIC [19]: 32 mg/L
- MIC [20]: 16 mg/L
- MIC [21]: 16 mg/L
- MIC [22]: 8 mg/L
- MIC [23]: 32 mg/L
- MIC [24]: 32 mg/L
- MIC [25]: 32 mg/L
- MIC [26]: 8 mg/L
- MIC [27]: 32 mg/L
- MIC [28]: 32 mg/L
- MIC [29]: 32 mg/L
- MIC [30]: 32 mg/L
- MIC [31]: 32 mg/L
- MIC [32]: 32 mg/L
- MIC [33]: 32 mg/L
- MIC [34]: 32 mg/L
- MIC [35]: 16 mg/L
- MIC [36]: 16 mg/L
- MIC [37]: 32 mg/L
- MIC [38]: 32 mg/L
- Activity [39]: Active
- Activity [40]: Active
- Activity [41]: Active
- Activity [42]: Active
- Activity [43]: Active

— ChEMBL document CHEMBL4130549, “Synthesis and bioactivities study of new antibacterial peptide mimics: The dialkyl cationic amphiphiles” (Eur J Med Chem, 2018)
